These results are taken from ChEMBL document CHEMBL4251645, “Synthesis of C3-Neoglycosides of digoxigenin and their anticancer activities” (2018).

The test system of test [1] is NCI-H460. Nature of the test: Induction of Nur77 protein expression in human NCI-H460 cells at 20 nM after 3 hrs by Western blot assay. The class given is functional, cell-based. In short, it runs like this:
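NIH-H460 cells exposed to 20 nM glycoside for 3 h and lysed. Equal lysate amounts run on 8% SDS-PAGE and blotted to PVDF, then blocked in 5% milk/TBST for 1 h. Anti-Nur77 (1:1000) applied overnight at 4 °C, secondary antibody for 1 h, ECL detection. β-actin (1:10000) reprobe served as loading control.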

Test [2] has as its system NCI-H460. Nature of the test: Induction of apoptosis in human NCI-H460 cells assessed as late apoptotic cells at 20 nM after 12 hrs by Annexin V-FITC/propidium iodide staining based flow cytometry (reference value: 2.54%). The format is functional. In short, it runs like this: (§1)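 NIH-H460 cells seeded at 1 × 10^5/well and given 20 nM glycoside for 12 h. Cells trypsinized, spun at 1,500 rpm for 5 min and resuspended in Annexin V binding buffer. Annexin V-FITC stain for 15 min, then propidium iodide for 5 min. Populations quantified by FACS Calibur flow cytometry.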
In general terms: A flow cytometer gives signals particle by particle.

Test [3] addresses Nuclear receptor subfamily 4immunitygroup A member 1 (Homo sapiens) (UniProt P22736). Nature of the test: Induction of Nur77 protein translocation from nucleus to cytoplasm in human NCI-H460 cells at 20 nM after 9 hrs by DAPI staining based immunofluorescence microscopic method. The format is cell-based. Summed up:
(§2)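 NIH-H460 cells given 20 nM glycoside for 3, 6 and 9 h. Cells permeabilized with 0.1% Triton X-100 for 15 min and blocked in 1% BSA for 30 min. Anti-Nur77 applied at 37 °C for 1 h, then Cy3 anti-rabbit IgG for 30 min at room temperature. DAPI stained nuclei; confocal imaging scored Nur77 nuclear versus cytoplasmic location.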

Test [4] shares this target. The experiment in a line: Induction of Nur77 protein translocation from nucleus to cytoplasm in human NCI-H460 cells at 20 nM by DAPI staining based immunofluorescence microscopic method. The class given is cell-based. The conditions noted are these: TDE = time-dependent effect. In short, it runs like this: as §2
The test system of test [5] is NCI-H460. Nature of the test: Induction of apoptosis in human NCI-H460 cells assessed as necrotic cells at 20 nM after 12 hrs by Annexin V-FITC/propidium iodide staining based flow cytometry (reference value: 0.93%). The format is functional. Summed up: as §1
Test [6] relates to NCI-H460. Nature of the test: Induction of apoptosis in human NCI-H460 cells assessed as live cells at 20 nM after 12 hrs by Annexin V-FITC/propidium iodide staining based flow cytometry (reference value: 91.81%). The class given is functional. In short, it runs like this:
as §1

Test [7] concerns NCI-H460. Nature of the test: Cytotoxicity against human NCI-H460 cells assessed as reduction in cell viability at 50 nM after 48 hrs by MTT assay. The class given is functional, cell-based. Summed up: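 NIH-H460 cells (ATCC; RPMI 1640, 10% FBS, L-glutamine, penicillin/streptomycin) seeded at 3 × 10^3/well, then given medium with 50 nM glycoside for 48 h. MTT ([…]) added for 4 h at 37 °C, formazan dissolved in DMSO, absorbance at 560 nm.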
On the technique in general: Tetrazolium assays rely on reduction of a dye to a coloured formazan, in cell work by metabolically active cells.

Test [8] relates to NCI-H460. Nature of the test: Induction of apoptosis in human NCI-H460 cells assessed as early apoptotic cells at 20 nM after 12 hrs by Annexin V-FITC/propidium iodide staining based flow cytometry (reference value: 4.72%). The format is functional. Summed up: as §1
Test [9] relates to NCI-H460. The experiment in a line: Induction of apoptosis in human NCI-H460 cells assessed as late apoptotic cells after 12 hrs by Annexin V-FITC/propidium iodide staining based flow cytometry (reference value: 2.54%). The class given is functional.
The subject of test [10] is NCI-H460. Nature of the test: Induction of apoptosis in human NCI-H460 cells assessed as live cells after 12 hrs by Annexin V-FITC/propidium iodide staining based flow cytometry (reference value: 91.81%). The class given is functional.
The test system of test [11] is NCI-H460. The experiment in a line: Induction of apoptosis in human NCI-H460 cells assessed as necrotic cells after 12 hrs by Annexin V-FITC/propidium iodide staining based flow cytometry (reference value: 0.93%). The class given is functional.
For test [12], the system named is NCI-H460. The experiment in a line: Induction of apoptosis in human NCI-H460 cells assessed as early apoptotic cells after 12 hrs by Annexin V-FITC/propidium iodide staining based flow cytometry (reference value: 4.72%). The class given is functional.

Structures are written as SMILES. Calls of active or inactive are those of the source. The calls are words filed in the database; no cut-off is given here.

Nuclear receptor subfamily 4immunitygroup A member 1 (Homo sapiens), sequence (P22736 whole entry): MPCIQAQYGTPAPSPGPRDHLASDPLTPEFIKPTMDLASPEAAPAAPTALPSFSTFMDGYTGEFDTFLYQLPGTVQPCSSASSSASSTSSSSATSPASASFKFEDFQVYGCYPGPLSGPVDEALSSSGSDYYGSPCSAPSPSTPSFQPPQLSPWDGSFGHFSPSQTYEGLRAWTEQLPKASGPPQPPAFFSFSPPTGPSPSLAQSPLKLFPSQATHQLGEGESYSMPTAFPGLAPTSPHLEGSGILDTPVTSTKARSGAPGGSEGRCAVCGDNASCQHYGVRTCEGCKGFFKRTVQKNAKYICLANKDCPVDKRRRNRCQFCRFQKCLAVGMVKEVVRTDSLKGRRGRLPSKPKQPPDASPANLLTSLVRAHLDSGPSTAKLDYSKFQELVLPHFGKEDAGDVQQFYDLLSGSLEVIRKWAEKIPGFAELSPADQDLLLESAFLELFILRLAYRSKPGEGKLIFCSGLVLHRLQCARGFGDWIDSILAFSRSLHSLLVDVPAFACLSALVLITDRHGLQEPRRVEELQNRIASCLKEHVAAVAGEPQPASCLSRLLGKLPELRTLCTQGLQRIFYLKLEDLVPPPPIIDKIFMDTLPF

Take `C[C@]12CC[C@H](OC3O[C@H](CO)[C@@H](O[C@@H]4O[C@H](CO)[C@H](O)[C@H](O)[C@H]4O)[C@H](O)[C@H]3O)C[C@H]1CC[C@@H]1[C@@H]2C[C@@H](O)[C@]2(C)[C@@H](C3=CC(=O)OC3)CC[C@]12O` (stereo not given in full): the result in the test with NCI-H460 [1] was Active.
With `C[C@@H]1OC(O[C@H]2CC[C@@]3(C)[C@H](CC[C@@H]4[C@@H]3C[C@@H](O)[C@]3(C)[C@@H](C5=CC(=O)OC5)CC[C@]43O)C2)[C@H](O)[C@H](O)[C@H]1O` (stereo not given in full), the Activity was 5.5% with NCI-H460 [2]; “Tde” in test [4]; 1.55% with NCI-H460 [5]; 83.59% in the test on NCI-H460 [6]; 9.35% with NCI-H460 [8]. Also, the result (in test [3]; in the test on NCI-H460 [1]; in the test on NCI-H460 [7]) was Active.
As for `C[C@]12CC[C@H](OC3OC[C@@H](O)[C@@H](O)[C@H]3O)C[C@H]1CC[C@@H]1[C@@H]2C[C@@H](O)[C@]2(C)[C@@H](C3=CC(=O)OC3)CC[C@]12O` (stereo not given in full), the Activity in the test on NCI-H460 [2] was 4.58%; in test [4], “Tde”; in the test on NCI-H460 [5], 1.24%; with NCI-H460 [6] it was 83.97%; in the test on NCI-H460 [8], 10.21%. The outcome (in [3]; in the test on NCI-H460 [1]; with NCI-H460 [7]) was Active.
For `C[C@@H]1OC(O[C@H]2CC[C@@]3(C)[C@H](CC[C@@H]4[C@@H]3C[C@@H](O)[C@]3(C)[C@@H](C5=CC(=O)OC5)CC[C@]43O)C2)[C@@H](O)[C@H](O)[C@@H]1O` (stereo not given in full), the Activity was 9.01% with NCI-H460 [2]; “Tde” in test [4]; 4.21% in the test with NCI-H460 [5]; 61.75% with NCI-H460 [6]; 25.02% with NCI-H460 [8]. Also, the result (in test [3]; in the test with NCI-H460 [1]; with NCI-H460 [7]) was Active.
As for `C[C@]12CC[C@H](OC3O[C@H](CO)[C@@H](O)[C@H](O)[C@H]3O)C[C@H]1CC[C@@H]1[C@@H]2C[C@@H](O)[C@]2(C)[C@@H](C3=CC(=O)OC3)CC[C@]12O` (stereo not given in full), the outcome with NCI-H460 [7] was Active.
As for `C[C@H]1O[C@@H](O[C@H]2[C@@H](O)CC(O[C@H]3CC[C@@]4(C)[C@H](CC[C@@H]5[C@@H]4C[C@@H](O)[C@]4(C)[C@@H](C6=CC(=O)OC6)CC[C@]54O)C3)O[C@@H]2C)C[C@H](O)[C@@H]1O` (stereo not given in full), the result in the test on NCI-H460 [1] was Active.
With `C[C@H]1O[C@@H](O[C@H]2[C@@H](O)C[C@H](O[C@H]3[C@@H](O)C[C@H](O[C@H]4CC[C@@]5(C)[C@H](CC[C@@H]6[C@@H]5C[C@@H](O)[C@]5(C)[C@@H](C7=CC(=O)OC7)CC[C@]65O)C4)O[C@@H]3C)O[C@@H]2C)C[C@H](O)[C@@H]1O` [DIGOXIN], the Activity with NCI-H460 [9] is 4.64%; with NCI-H460 [10] it was 90.71%; with NCI-H460 [11], 0.6%; in the test with NCI-H460 [12], 4.06%.
For `C[C@]12CC[C@@H](O)C[C@H]1CC[C@@H]1[C@@H]2C[C@@H](O)[C@]2(C)[C@@H](C3=CC(=O)OC3)CC[C@]12O`, the result in the test with NCI-H460 [1] was Active.
Still for that read-out and setting: the value for `C[C@]12CC[C@H](OC3O[C@H](CO)[C@H](O)[C@H](O)[C@H]3O)C[C@H]1CC[C@@H]1[C@@H]2C[C@@H](O)[C@]2(C)[C@@H](C3=CC(=O)OC3)CC[C@]12O` (stereo not given in full) was “Active”.
The same measure, in the same setting: next, `C[C@]12CC[C@H](OC3O[C@H](CO)[C@@H](O[C@@H]4O[C@H](CO)[C@@H](O)[C@H](O)[C@H]4O)[C@H](O)[C@H]3O)C[C@H]1CC[C@@H]1[C@@H]2C[C@@H](O)[C@]2(C)[C@@H](C3=CC(=O)OC3)CC[C@]12O` (stereo not given in full): “Active”; `C[C@]12CC[C@@H](OC3O[C@H](CO)[C@@H](O)[C@H](O)[C@@H]3O)C[C@H]1CC[C@@H]1[C@@H]2C[C@@H](O)[C@]2(C)[C@@H](C3=CC(=O)OC3)CC[C@]12O` (stereo not given in full): “Active”.
